Most compounds without a hit are left out; they make up all but 2.6% or so of the library.
SENP6 inh – SENP6 protease inhibition; Q9GZR1; Recombinant SENP6 catalytic domain, aminoluciferin luminescence; inhibition, % at 10 µM; 1.8% of 330,000 active;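 active = inhibition above about 50% at the single tested dose, limit read from the data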;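 note: plate controls were DMSO wells with enzyme for no effect and DMSO wells lacking enzyme for full effect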
Target sequence (Q9GZR1 628-1112 limits assumed): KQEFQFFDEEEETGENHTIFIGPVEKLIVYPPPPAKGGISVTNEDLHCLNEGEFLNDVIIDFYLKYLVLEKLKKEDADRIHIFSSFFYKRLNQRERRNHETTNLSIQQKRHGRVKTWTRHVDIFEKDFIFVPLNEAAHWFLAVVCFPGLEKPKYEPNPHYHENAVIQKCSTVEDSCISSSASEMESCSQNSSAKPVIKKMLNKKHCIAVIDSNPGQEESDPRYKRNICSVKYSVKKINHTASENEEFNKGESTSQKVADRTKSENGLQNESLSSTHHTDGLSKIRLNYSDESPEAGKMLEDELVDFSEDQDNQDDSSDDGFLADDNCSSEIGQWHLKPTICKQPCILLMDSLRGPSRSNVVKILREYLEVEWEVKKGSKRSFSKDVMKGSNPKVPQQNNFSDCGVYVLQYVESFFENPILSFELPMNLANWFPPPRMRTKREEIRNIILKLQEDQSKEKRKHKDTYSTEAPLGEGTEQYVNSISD
SENP8 block-1 – SENP8 protease inhibition; 1.2% of 330,000 active; inhibition, % at 10 µM; purified SENP8, Z-RLRGG-aminoluciferin cleavage, luminescence; in the data active = inhibition above about 50%
SENP7 inh – SENP7 protease inhibition; Q9BQF6; recombinant SENP7, Z-RLRGG-aminoluciferin luminescence, 40 min; inhibition, % at 5 µM; 1.5% of 330,000 active; AID 434973;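 active = inhibition above about 50% at the single test dose, limit read from the data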;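 note: plate controls were DMSO with enzyme for no effect and no enzyme buffer wells for full effect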
SENP8 block-2 – inhibitors of human SENP8 protease. recombinant SENP8, Nedd8 substrate fluorescence. inhibition, % at 20 µM. 0.64% of 360,000 active. AID 602440. Q96LD8; in the data active = inhibition mostly above about 40%, no sharp cut-off; inactive = mostly below about 27%
SENP1 inh – inhibitors of human SENP1 SUMO protease catalytic domain; Q9P0U3; 0.21% of 360,000 active; recombinant SENP1 catalytic domain, CyPet-SUMO1-YPet FRET cleavage; AID 624204; inhibition, % at 10 µM;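 active = inhibition at least 30% at 10 µM, raw YFP signal under a set limit, fluorescence ratio 0.5 to 1.5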;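 note: 0% = enzyme with DMSO and 100% = no enzyme wells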
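Controls: no-enzyme wells low, DMSO-plus-enzyme wells high control. Test system: human recombinant His6-tagged SENP1 catalytic domain enzyme. Reagent: SFCypet-SUMO1-SFYpet FRET protein substrate, 25 nM final. Doses: one dose per compound, 10 µM, 0.5% DMSO. Detection: FRET, CFP and YFP emission. Timing: 50 min reaction at room temperature.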
Platelet DG rel – platelet dense granule release activity | inhibition, %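 (compounds screened at 7.5 µM in platelet-rich plasma)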 | AID 1663 | 0.22% of 300,000 active | human platelet-rich plasma, SFLLRN dense granule ATP release, luminescence;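 active = mean replicate score, as percent of positive control, at or above 50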
SENP8 confirm – confirmation of human SENP8 protease inhibitors; inhibition, % at 12.5 µM; Recombinant SENP8, Z-RLRGG-aminoluciferin luminescence, 60 min; AID 488912; shares compounds with SENP7 inh; 40% of 6,200 active;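 active = mean inhibition across replicates above about 50%, limit read from the data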
SENP6 conf – confirmation of human SENP6 protease inhibitors; AID 488915; inhibition, % at 12.5 µM; 58% of 6,200 active; shares compounds with SENP7 inh; recombinant SENP6, Z-RLRGG-aminoluciferin luminescence
SENP7 conf – confirmation of human SENP7 protease inhibitors; shares compounds with SENP7 inh; recombinant SENP7, Z-RLRGG-aminoluciferin luminescence, 40 min; inhibition, % at 12.5 µM; 69% of 6,200 active; AID 488917
Casp3 SENP sel – selectivity test for SENP inhibitors: human caspase-3 inhibition; shares compounds with SENP7 inh; purified caspase-3, Z-DEVD-aminoluciferin luminescence, 60 min; inhibition, % at 12.5 µM; 60% of 6,200 active; AID 488918;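 active = mean inhibition above about 50%, limit read from the data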;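 note: plate controls were enzyme with DMSO for no effect and wells without caspase-3 for full effect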
SENP luc ctr – interferes with luciferase luminescence in SENP counter-screen | shares compounds with SENP7 inh | Pre-incubated SENP8/Z-RLRGG-aminoluciferin, luciferase luminescence interference | inhibition, % at 12.5 µM | 39% of 6,200 active;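 active = mean inhibition above about 50% when retested at one dose, limit read from the data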;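 note: plate controls were DMSO wells with completed reaction for no effect and substrate without enzyme for full effect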
Active calls of the source: *.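 Rule for the calls, unless noted: active = mean inhibition above about 50% in the one-dose retest (limit read from the data); inactive = the rest.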

What do the screens show for `COCCNC(=O)c1c(NC(=O)c2ccc(Br)o2)n(Cc2ccccc2)c2nc3ccccc3nc12`?
SENP6 inh: 82.8*; SENP8 block-1: 82.2*; SENP7 inh: 41.7; SENP8 block-2: -289.9; SENP1 inh: -27.7; Platelet DG rel: 3.0; SENP8 confirm: 4.8; SENP6 conf: 37.7; SENP7 conf: 17.1; Casp3 SENP sel: 4.2; SENP luc ctr: 2.6

Results for COCCCn1c(N)c(C(=O)OCCOC)c2nc3ccccc3nc21 ?
SENP6 inh: 58.3*; SENP8 block-1: 59.9*; SENP7 inh: 57.2*; SENP8 block-2: -472.5; SENP1 inh: -108.2; Platelet DG rel: -4.1; SENP8 confirm: 6.7; SENP6 conf: 8.7; SENP7 conf: 1.0; Casp3 SENP sel: -1.9; SENP luc ctr: -1.8

What do the screens show for `CCCCNC(=O)c1c(N)n(CCCOC)c2nc3ccccc3nc12`?
SENP6 inh: 88.6*; SENP8 block-1: 85.9*; SENP7 inh: 48.9; SENP8 block-2: -276.8; SENP1 inh: -27.4; Platelet DG rel: 1.3; SENP8 confirm: 18.7; SENP6 conf: 49.0; SENP7 conf: 17.6; Casp3 SENP sel: 0.3; SENP luc ctr: -7.4

How did COc1ccc(OC)c(N2C(=O)/C(=C/c3ccco3)C(=O)NC2=S)c1 do in these assays?
SENP6 inh: -43.1; SENP8 block-1: 22.5; SENP7 inh: -0.4; Platelet DG rel: 4.0

Results for COc1cc2c(cc1OC)-c1c(OC)c(OC)cc3c1[C@H](C2)N(C)CC3 ?
SENP6 inh: 83.0*; SENP8 block-1: 42.4; SENP7 inh: 51.6*; SENP8 block-2: 27.5; SENP1 inh: 22.7; Platelet DG rel: 2.5; SENP8 confirm: 22.4; SENP6 conf: 66.0*; SENP7 conf: 35.0; Casp3 SENP sel: 46.7; SENP luc ctr: -4.9

Results for COc1ccc(OC)c(N2C(=O)NC(=O)/C(=C/c3ccc([N+](=O)[O-])s3)C2=O)c1 ?
SENP6 inh: 55.0*; SENP8 block-1: 16.0; SENP7 inh: 10.5; SENP8 block-2: 62.9*; SENP1 inh: 8.4; Platelet DG rel: -4.6; SENP8 confirm: -8.8; SENP6 conf: 21.9; SENP7 conf: 6.8; Casp3 SENP sel: -4.6; SENP luc ctr: -6.2

Results for CCOC(=O)c1c(N)n(CCCOC(=O)c2ccco2)c2nc3ccccc3nc12 ?
SENP6 inh: 15.1; SENP8 block-1: 21.4; SENP7 inh: 19.8; SENP8 block-2: -477.6; SENP1 inh: -113.8; Platelet DG rel: -11.2

How did CN1C(=O)C(=Cc2ccccc2OCc2ccc(Cl)cc2)C(=O)N(C)C1=O do in these assays?
SENP6 inh: 75.1*; SENP8 block-1: 44.2; SENP7 inh: 63.8*; SENP8 block-2: 9.9; SENP1 inh: -1.0; Platelet DG rel: -0.8; SENP8 confirm: 44.0; SENP6 conf: 57.2*; SENP7 conf: 76.2*; Casp3 SENP sel: 51.9*; SENP luc ctr: 69.8*

How did CCCCCn1c(NC(=O)c2ccco2)c(C(=O)OCC)c2nc3ccccc3nc21 do in these assays?
SENP6 inh: 79.2*; SENP8 block-1: 79.6*; SENP7 inh: 34.7; SENP8 block-2: -360.6; SENP1 inh: -25.6; Platelet DG rel: 2.6; SENP8 confirm: -0.4; SENP6 conf: 5.6; SENP7 conf: 1.7; Casp3 SENP sel: -2.8; SENP luc ctr: -6.0

What do the screens show for `COCCCNC(=O)c1c(N)n(Cc2ccco2)c2nc3ccccc3nc12`?
SENP6 inh: 6.6; SENP8 block-1: 0.4; SENP7 inh: -0.5; SENP8 block-2: -463.6; SENP1 inh: -39.1; Platelet DG rel: -13.1
